Source: the RNAGym collection of RNA variant scans (doi:10.1126/science.aae0568)
Fewer inactive variants are shown than the library holds.

B1: tRNA (parent)
chain: GUUCCGUUGGCGUAAUGGUAACGCGUCUCCCUCCUAAGGAGAAGACUGCGGGUUCGAGUCCCGUACGGAACG

Variants of: B1
Assay: yeast fitness relative to wild type (ratio to wild type); higher = fitter; tRNA-Arg(CCU), competitive growth, 37 C, YPD
How it was run: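 The tRNA-Arg(CCU) gene variants were made by chemical synthesis with a 3% per-site mutation rate at 69 sites and inserted at the native genomic locus of Saccharomyces cerevisiae. After pooling, the strains were competed in YPD at 37°C for 24 hours in six parallel replicates. Gene amplicons from the start population and each end population were read by 100-nucleotide paired-end sequencing, and Darwinian fitness relative to wild type was taken from genotype frequency changes. Genotypes needed ≥ 100 starting reads, and estimates < 0.5 were set to 0.5.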
GUUCCGUUGGCGUAAUGGUAACGCGUCUCCCUCCUAAGGUGAACACUGCGGGUUCGAGUCCCGCACGGAACG [A40U G44C U64C] showed a yeast fitness of 0.944. With GUUCCGUUGGCGUAAUGGUAACGCGUCUCCCUCCUAAGGAAAAGACUGCGGGUUCGAGUGCCGCGCGGAACG [G41A C60G U64C A65G] the yeast fitness was at most 0.5. GUUCCGUUGGCGUAAUGGUAACGCGUCUCCCUCCUAAGGAAAAGAGUGCAGGUUCGAGUCCAGUACGGAACG [G41A C46G G50A C62A] gave a yeast fitness of 0.537. In the case of GUUCCGUUGGCGUAAUGGUAACGCGUCUCCCUCCUAAGGAAAGGACUGCGGGUUCGAGUCCCGUAAGGAACG [G41A A43G C66A], the yeast fitness is reported as at most 0.5. For GUUCCGUUGGCGUAAUGGUAACGCGUCUCCCUCCUAAGGUGAAGACUGCGGGUUCGAGUCCCGAACGGAACG [A40U U64A], the yeast fitness was 0.675. With GUUCCGUUGGCGUAAUGGUAACGCGUCUCCCUCCUAAGGAAAAGUCUGCGGGUUCGAUUACCGUACGGAACG [G41A A45U G58U C60A] the yeast fitness was 0.583. GUUCCGUUGGCGUAAUGGUAACGCGUCUCCCUCCUAAGGAACAGACUGCGGGUUCGAGUCCCGUCCGGAACG [G41A A42C A65C] showed a yeast fitness of 0.565. GUUCCGUUGGCGUAAUGGUAACGCGUCUCCCUCCUAAGGAAAAGACCGCGGGUUCGAGUCCCGUACGGAACG [G41A U47C] gave a yeast fitness of 0.931. For GUUCCGUUGGCGUAAUGGUAACGCGUCUCCCUCCUAAGGAAAAGACUGCGGGUUCGAGUCCCGUACGGAUCG [G41A A70U], the yeast fitness was 0.977. With GUUCCGUUGGCGUAAUGGUAACGCGUCUCCCUCCUAAGGAAAAGACUGCGGGUUCGAGUCCCGUACGGACCG [G41A A70C] the yeast fitness was 0.901. Work on GUUCCGUUGGCGUAAUGGUAACGCGUCUCCCUCCUAAGGUGAAGACUGCGGCUUCGAGUCCCGUACGGAACG [A40U G52C] yielded a yeast fitness of 0.608. GUUCCGUUGGCGUAAUGGUAACGCGUCUCCCUCCUAAGGAAUAGACUGCCGGUUCGAGUCCCGUACGGAGCG [G41A A42U G50C A70G] gave a yeast fitness of at most 0.5. With GUUCCGUUGGCGUAAUGGUAACGCGUCUCCCUCCUAAGGUGAAGACUGCGGGUUCGAGUCCCGUACAGACCG [A40U G67A A70C] the yeast fitness was 0.572. GUUCCGUUGGCGUAAUGGUAACGCGUCUCCCUCCUAAGGAAAAGACUGCGGGUUCGAGUGUCGUGCGGAACG [G41A C60G C61U A65G] gave a yeast fitness of 0.644. Work on GUUCCGUUGGCGUAAUGGUAACGCGUCUCCCUCCUAAGGAAAAGACAGUGGGUUCGAGCCCCGUACCGAUCG [G41A U47A C49U U59C G67C A70U] yielded a yeast fitness of 0.532. For GUUCCGUUGGCGUAAUGGUAACGCGUCUCCCUCCUAAGGAAAGGACUGCGGGUUCGAGUCCCGUACGGAUCG [G41A A43G A70U], the yeast fitness was 0.659. For GUUCCGUUGGCGUAAUGGUAACGCGUCUCCCUCCUAAGGAAAGGACUGCGGGUUCGAGUCCCGUACGGAACG [G41A A43G], the yeast fitness was 0.81. GUUCCGUUGGCGUAAUGGUAACGCGUCUCCCUCCUAAGGAAAAGACUGCGGGUUCGAGUGCCAUGCGGAACG [G41A C60G G63A A65G] showed a yeast fitness of 0.529. Work on GUUCCGUUGGCGUAAUGGUAACGCGUCUCCCUCCUAAGGUGAAGACUGCGGGUUCGAGUCCCGUACAGAACG [A40U G67A] yielded a yeast fitness of 0.82. In the case of GUUCCGUUGGCGUAAUGGUAACGCGUCUCCCUCCUAAGGUGAAGACUACGGGUUCGAGUCCCGGACGGAACG [A40U G48A U64G], the yeast fitness is reported as 0.631. Variant GUUCCGUUGGCGUAAUGGUAACGCGUCUCCCUCCUAAGGAAAGGACUGCGGGUUCGAGUUCCGUACGGACCG [G41A A43G C60U A70C] has a yeast fitness of 0.542. In the case of GUUCCGUUGGCGUAAUGGUAACGCGUCUCCCUCCUAAGGUGAAGACUGCGGGUCCGAGUCCUGUACGGAACG [A40U U54C C62U], the yeast fitness is reported as 0.528. Variant GUUCCGUUGGCGUAAUGGUAACGCGUCUCCCUCCUAAGGAAAAGACUGCGGGUUCGAGUCCCGUACUGCACG [G41A G67U A69C] has a yeast fitness of at most 0.5. With GUUCCGUUGGCGUAAUGGUAACGCGUCUCCCUCCUAAGGAACAGACUGCGGGUUCGAGUCCCGUACGGAACG [G41A A42C] the yeast fitness was 0.726. In the case of GUUCCGUUGGCGUAAUGGUAACGCGUCUCCCUCCUAAGGAAGAGACUGCGGGUUCGAGUCCCGUACGGAACG [G41A A42G], the yeast fitness is reported as 0.911. For GUUCCGUUGGCGUAAUGGUAACGCGUCUCCCUCCUAAGGAAAAGACUGCGGGUUCGAGUCCUGUACGGAACG [G41A C62U], the yeast fitness was 0.844. With GUUCCGUUGGCGUAAUGGUAACGCGUCUCCCUCCUAAGGAAAAGACUGCGGGUUCGAGUCCAGUACGGAACG [G41A C62A] the yeast fitness was 0.777. With GUUCCGUUGGCGUAAUGGUAACGCGUCUCCCUCCUAAGGAAAAGACUGCGGGUUCGAGUCACGUACGGAACG [G41A C61A] the yeast fitness was 0.742. For GUUCCGUUGGCGUAAUGGUAACGCGUCUCCCUCCUAAGGAAAAGACUGCGGGUUCGAGUCCAGUACGGACCG [G41A C62A A70C], the yeast fitness was at most 0.5. Variant GUUCCGUUGGCGUAAUGGUAACGCGUCUCCCUCCUAAGGAAAGGACUGCGGGUUCGAGUUCCGUACGGAACG [G41A A43G C60U] has a yeast fitness of 0.507. GUUCCGUUGGCGUAAUGGUAACGCGUCUCCCUCCUAAGGUGAAGACUGCGGCUUCGAGUGCCGUACGGAACG [A40U G52C C60G] showed a yeast fitness of at most 0.5. Work on GUUCCGUUGGCGUAAUGGUAACGCGUCUCCCUCCUAAGGAAAAGAGUACGGGUCUGAGUCCCGUACGGACCG [G41A C46G G48A U54C C55U A70C] yielded a yeast fitness of 0.542. In the case of GUUCCGUUGGCGUAAUGGUAACGCGUCUCCCUCCUAAGGACCAGACUGCGGGUUCGAGUCCCGUACGGAACG [G41C A42C], the yeast fitness is reported as 0.565. With GUUCCGUUGGCGUAAUGGUAACGCGUCUCCCUCCUAAGGACUAGACUGCGGGUUCGAGUCCCGUACGGAACG [G41C A42U] the yeast fitness was 0.79. With GUUCCGUUGGCGUAAUGGUAACGCGUCUCCCUCCUAAGGAAAAGGCUGCGGGUUCAAGUCCCGUACGGAACG [G41A A45G G56A] the yeast fitness was 0.582. GUUCCGUUGGCGUAAUGGUAACGCGUCUCCCUCCUAAGGAAAAGACUGCGGGUUCGUGUACCGUACGCAACG [G41A A57U C60A G68C] gave a yeast fitness of at most 0.5. With GUUCCGUUGGCGUAAUGGUAACGCGUCUCCCUCCUAAGGUGAAGACUGCGGGUACGAGUCCCGUACGGAACG [A40U U54A] the yeast fitness was 0.576.
